High-throughput results from PubChem.
An excerpt weighted towards active compounds, which were near 3.1% of everything screened.
Myeloid diff MLP = compounds promoting myeloid differentiation; ER-HoxA9 myeloid progenitors, lysozyme-GFP differentiation, flow cytometry; calls only at 10 µM; 360,000 tested, 1% active; AID 624256;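 active = normalized GFP-positive differentiation at or above the plate's own cutoff, the solvent-only control mean plus 3 SD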;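 note: cells exposed to compound for four days before flow analysis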
core dimer inh = blocks dimerization of HCV core protein. inhibition, % at 5 µM. TR-FRET GST/Flag-core106 dimerization, 1536-well. AID 1899. 300,000 tested, 0.33% active;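 active = inhibition above the mean of all tested compounds plus 3 SD, set per screening campaign, cut at about 45% in these data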
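System – GST-tagged and Flag-tagged HCV core protein residues 1-106 · Repeats – one well for each compound · Technique – TR-FRET 671 and 617 nm emission · Doses – one concentration, 5 µM, in 0.5% DMSO · Times – 4 h, 22.5 °C incubation · Also added – Eu donor and XL665 acceptor anti-tag antibodies · Measure – percent inhibition of core106 dimerization signal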
PP1 inh = PP1-alpha (human) inhibition in PP5 counter-screen. P62136. purified PP1alpha, OMFP fluorescence. inhibition, % at 6.7 µM. 320,000 tested, 0.9% active;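 active = inhibition above the mean inhibition of all tested compounds plus 3 SD, computed separately for each screening campaign, cut at about 15% in these data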
NadD block = blocks S. aureus nicotinate mononucleotide adenylyltransferase. purified NadD enzyme, colorimetric absorbance read-out. inhibition, % at 20 µM. 360,000 tested, 0.78% active; in the data active = inhibition above about 26%
CTSL1 counter = counter-screen for PFM18AAP inhibitors: inhibitors of F. hepatica cathepsin L1; recombinant F. hepatica cathepsin L1, Z-Leu-Arg-MCA fluorescence; inhibition, % at 5.96 µM; 300,000 tested, 0.49% active; AID 1906;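 active = inhibition above the mean of all tested compounds plus 3 SD, set per screening campaign, cut at about 17% in these data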;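 note: 0% = plate median of test compound wells and 100% = 1 µM Z-Phe-Ala-diazomethylketone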
PP5 primary = inhibitors of human protein phosphatase 5 (PP5); P53041; purified PP5c, OMFP substrate fluorescence; inhibition, % at 6.7 µM; 320,000 tested, 0.18% active;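 active = inhibition above the campaign's mean inhibition across all tested compounds plus 3 SD, cut at about 9.5% in these data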;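 note: 0% = DMSO only and 100% = 100 µM cantharidin control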
Target sequence (P53041 whole entry, looked up): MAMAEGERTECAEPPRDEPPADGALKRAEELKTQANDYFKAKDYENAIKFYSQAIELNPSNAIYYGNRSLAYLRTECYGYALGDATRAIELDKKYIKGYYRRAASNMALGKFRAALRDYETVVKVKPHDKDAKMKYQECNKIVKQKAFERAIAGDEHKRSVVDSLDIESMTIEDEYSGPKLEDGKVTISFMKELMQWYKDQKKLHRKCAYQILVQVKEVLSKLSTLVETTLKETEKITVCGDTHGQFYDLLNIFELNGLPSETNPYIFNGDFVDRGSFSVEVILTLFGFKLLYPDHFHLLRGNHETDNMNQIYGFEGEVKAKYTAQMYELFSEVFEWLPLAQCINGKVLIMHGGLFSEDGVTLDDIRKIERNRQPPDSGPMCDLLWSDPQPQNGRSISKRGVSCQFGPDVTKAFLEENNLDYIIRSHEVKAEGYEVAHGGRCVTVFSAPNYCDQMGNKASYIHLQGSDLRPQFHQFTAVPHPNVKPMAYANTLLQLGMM
NadD inh conf = confirmation of Staphylococcus aureus NadD inhibitors | shares compounds with NadD block | purified S. aureus NadD, colorimetric enzyme assay | inhibition, % at 20 µM | 2,000 tested, 13% active | AID 624309; in the data active = inhibition mostly above about 42%, no sharp cut-off; inactive = mostly below about 42%
* hit, by the source's call; i = inactive; nt = no result shown; + = active, no number.

SMILES	Myeloid diff MLP	core dimer inh	PP1 inh	NadD block	CTSL1 counter	PP5 primary	NadD inh conf
CN(C(=O)c1ccc(NC(=O)Cc2cccc(NC(=O)C3CCN(C(=O)C4CCCCC4)CC3)c2)cc1)C1CCCC1	i	nt	0	11	nt	-1	nt
CCOC(=O)C1=C(C)N=c2s/c(=C\c3ccc(OC(C)=O)c(OCC)c3)c(=O)n2C1/C=C/c1ccccc1 (stereo not drawn)	i	21	-2	54*	1	-1	4
NC(=S)N/N=C/c1ccc(-c2ccc(Cl)c(Cl)c2)o1	i	37	6	39*	23*	3	12
O=C(O)C1=C[C@H](c2csc3ccccc23)C[C@H](OCc2ccc(CO)cc2)O1	i	9	-1	0	1	3	nt
COc1ccccc1N1CCN(S(=O)(=O)CCNC(=O)C2CC2)CC1	i	-4	0	-2	9	-2	nt
COc1cccc(/C=C/C(=O)OCC(=O)NC(=O)NC2CCCCC2)c1	nt	-2	2	-3	-3	1	nt
NS(=O)(=O)c1cccc(NC(=O)CN2CCc3ccccc32)c1	i	11	2	38*	-4	-1	-4
O=C(COc1ccc(/C=N/NC(=O)c2ccccc2O)cc1)Nc1ccc([N+](=O)[O-])cc1	i	50*	0	40*	10	1	-2
Fc1ccccc1-c1nc(-c2ccc(Br)o2)no1	i	-10	1	-9	4	3	nt
CCOC(=O)C1=C(C)N=c2sc(=Cc3cc(Cl)c(OCC(=O)O)c(Cl)c3)c(=O)n2C1c1cccc(OC)c1 (stereo not drawn)	+	nt	nt	34*	nt	nt	52*
COc1ncc(-c2ccc(N3C(c4ccsc4)=Cc4ccc(F)cc4C3CC(=O)c3ccco3)cc2)cn1 (stereo not drawn)	i	nt	nt	35*	nt	nt	10
C#CCn1c(=NC(=O)c2ccc(S(=O)(=O)N3CCCc4ccccc43)cc2)sc2cc(S(N)(=O)=O)ccc21	i	52*	16*	50*	0	0	39
COc1ccc(/C=C(\C#N)c2nc3ccc(C)cc3[nH]2)cc1Oc1ccc(C(F)(F)F)cc1[N+](=O)[O-]	i	17	-2	32*	-2	-4	-20
N=C1S/C(=C\c2ccc(-c3cccc(Cl)c3)o2)C(=O)N1c1nccs1	i	17	10	76*	6	1	2
O=C(COc1cccc(Br)c1)N/N=C/c1ccc2c(c1)OCCO2	i	nt	nt	-7	nt	nt	nt
O=C(Nc1sc2c(c1C(=O)O)CCCCC2)c1cccnc1	i	6	-1	5	-1	2	nt
C/C(=N\NC(=O)c1cccc(N/N=C(\C)c2ccco2)c1)c1ccco1	i	nt	nt	38*	nt	nt	45
CC(=O)Nc1ccccc1NS(=O)(=O)c1ccccc1[N+](=O)[O-]	i	2	-4	-1	-1	0	nt
CCCCN(C(=O)c1ccc(S(=O)(=O)N2CCCC2)cc1)C1CCS(=O)(=O)C1 (stereo not drawn)	i	2	-4	-5	1	0	nt
Cc1ccc(N(CC(=O)NCc2ccccc2)S(=O)(=O)c2c(C)noc2C)cc1	i	-3	0	6	2	-1	nt
Cc1ccc([C@@H]2CC=C(C(=O)O)[C@H](c3ccc(F)cc3)N2S(=O)(=O)c2ccccc2C)cc1	i	nt	nt	42*	nt	nt	36
CC(=O)Nc1cccc(-c2cc(N3CCN(CCO)CC3)n3nccc3n2)c1	i	nt	nt	-1	nt	nt	nt
N#Cc1nc(-c2ccc(OCc3ccc(Cl)cc3)cc2)oc1NCCCn1ccnc1	i	-3	-2	30*	-4	5	7
CC1(C(=O)NS(=O)(=O)c2cccc(C#N)c2)CCN1C(=O)C1(c2ccc(Cl)cc2)CCC1 (stereo not drawn)	i	nt	nt	1	nt	nt	nt
Cc1cc2cc(CNC(=S)NC3CCCCC3)ccc2n1C	i	13	4	34*	-1	2	6
SMILES	Myeloid diff MLP	core dimer inh	PP1 inh	NadD block	CTSL1 counter	PP5 primary	NadD inh conf
CCc1ccc(NC(=O)CCCN2C(=S)NC(C)(C)CC2C)cc1 (stereo not drawn)	i	1	-7	3	-1	2	nt
COc1ccc(/C=N/NC(=O)c2nc(Cl)c(Cl)c(N)c2Cl)cc1COc1ccccc1F	i	57*	2	30*	-16	2	7
CCN(CC)S(=O)(=O)c1ccc(C(=O)/C=C/c2ccc(-c3ccc([N+](=O)[O-])cc3)o2)cc1	i	24	0	52*	-2	1	9
c1ccc(CN2CCC3CC2c2ccc(N4CCOCC4)cc23)cc1 (stereo not drawn)	i	nt	nt	1	nt	nt	nt
COC(=O)c1cccc(CN2C(=O)SC(Nc3ccccc3)C2=O)c1 (stereo not drawn)	i	-3	-4	31*	-5	3	-6
CC1CCCN(S(=O)(=O)c2ccc(NC(=O)Cn3nnc(-c4ccccc4F)n3)cc2)C1 (stereo not drawn)	i	14	2	6	-1	7	nt
COc1cc(C#Cc2c(-c3cncn3C)n(C)c3ccc(-c4cnc(OC)nc4)cc23)cc(OC)c1	i	nt	6	30*	nt	3	14
CC(C)N(Cc1nnc(-c2ccccc2Cl)o1)C(=O)COc1cccc(Cl)c1	i	nt	nt	-5	nt	nt	nt
CSc1ccccc1C(=O)OCC(=O)Nc1ccc(N2CCOCC2)cc1	i	nt	nt	-1	nt	nt	nt
COc1ccc(/C=N/NC(=O)c2cc(Br)ccc2O)cc1Cn1cc(Cl)cn1	i	1	5	39*	1	2	38
O=C(c1ccc2ncsc2c1)N1CCCCC1	i	-11	-4	-1	2	-6	nt
CC(C)C/C=C1\CCc2c([nH]c3ccccc23)C1=O	i	-1	5	5	-5	0	nt
COc1cccc(NC(=O)CN2C(=O)COc3ccc(S(=O)(=O)N4CCOCC4)cc32)c1	i	-6	-2	0	-2	0	nt
CCCc1c(C(=O)Nc2ccc(F)cc2C)cnn1-c1ccccc1	i	1	11	6	0	3	nt
O=C(CC1NC2CCCCC2NC1=O)Nc1ccc2c(c1)OCO2 (stereo not drawn)	i	-2	-1	-6	0	6	nt
Cc1cc(-c2csc(NC(=O)c3ccc(C#N)cc3)n2)c(C)n1Cc1ccccc1	i	52*	9	34*	-2	2	26
C#CCOCCOCCOCCNc1nc(N2CCN(C(=O)[C@H]([C@@H](C)O)n3cc(CCCCN)nn3)CC2)nc(N2CCN(C(=O)[C@H]([C@@H](C)CC)n3cc(CCCCN)nn3)CC2)n1	i	-24	-2	-4	4	1	nt
Cc1ccc(C2(c3ccccc3)NC(=O)N(CC(=O)N(C)C3CCS(=O)(=O)C3)C2=O)cc1C (stereo not drawn)	i	nt	1	3	nt	4	nt
